The source of these data is ChEMBL document CHEMBL2086359, “Tormentic acid derivatives: synthesis and apoptotic activity” (Eur J Med Chem, 2012).

The subject of assay [1] is 8505C. Description: Induction of apoptosis in human 8505C cells after 24 to 48 hrs by DNA laddering assay. Type of assay: functional, cell-based. A digest of the protocol:
(§1)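 About 1×10^6 cells were grown in 25 cm2 flasks to 80% and exposed to compound-loaded medium for 24–48 h, with blank medium as control. Cells were collected from the supernatant (300 g, 4 °C), washed in PBS and lysed. Lysates were digested with RNase for 2 h at 37 °C, then with proteinase K for 12 h at 50 °C. DNA was run on agarose gel electrophoresis ([…], 2 h).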

A further assay has as its system A549. Description: Cytotoxicity against human A549 cells after 96 hrs by SRB assay. Type of assay: functional, cell-based. The procedure, abridged:
(§2)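 Monolayer cultures kept in RPMI 1640 with 10% heat-inactivated FBS and penicillin/streptomycin at 37 °C, 5% CO2. Exponentially growing cells were seeded and treated 24 h later with serial dilutions (0–30 µM) for 96 h, with DMSO or DMF at most 0.5% final. Cells were fixed with 10% TCA at 4 °C and stained with 0.4% SRB for about 30 min. Plates were washed with 1% acetic acid and the dye dissolved in 10 mM Tris base. Absorbance was read at 570 nm and survival taken relative to untreated controls. IC50 was estimated from dose–response curves, averaged from at least 5 independent experiments.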

In a further assay the test system is NIH3T3. Description: Cytotoxicity against mouse NIH/3T3 cells after 96 hrs by SRB assay. Type of assay: cell-based. A digest of the protocol:
as §2

Assay [2] can be described thus: Cytotoxicity against human 518A2 cells after 96 hrs by SRB assay. Format: functional, cell-based. The procedure, abridged:
as §2
In general terms: The SRB assay estimates cell density from bound dye.

Assay [3] in a line: Cytotoxicity against human WW030272 cells after 96 hrs by SRB assay. Type of assay: cell-based. A digest of the protocol: as §2
Assay [4] in a line: Cytotoxicity against human A253 cells after 96 hrs by SRB assay. Format: functional, cell-based. A digest of the protocol:
as §2

Another assay has as its system MCF7. Description: Cytotoxicity against human MCF7 cells after 96 hrs by SRB assay. Format: functional, cell-based. The procedure, abridged: as §2
Assay [5] deals with 518A2. Description: Induction of apoptosis in human 518A2 cells after 24 to 48 hrs by DNA laddering assay. Format: functional, cell-based. The procedure, abridged:
as §1

The next assay relates to DLD-1. Description: Cytotoxicity against human DLD1 cells after 96 hrs by SRB assay. Type of assay: functional, cell-based. A digest of the protocol:
as §2

In another assay the test system is A2780. Description: Cytotoxicity against human A2780 cells after 96 hrs by SRB assay. Type of assay: functional, cell-based. The procedure, abridged:
as §2

Assay [6] has as its system 8505C. Nature of the assay: Cytotoxicity against human 8505C cells after 96 hrs by SRB assay. Type of assay: functional, cell-based. The procedure, abridged: as §2
Assay [7] deals with 8505C. Description: Induction of apoptosis in human 8505C cells assessed as induction of cell death after 24 to 48 hrs by AO/PI exclusion dye assay. Format: functional, cell-based. A digest of the protocol:
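About 1×10^6 cells were grown in 25 cm2 flasks to 80% and given compound-loaded medium for 24–48 h, with blank medium as control. Cells were recovered from the supernatant (300 g, 4 °C), washed and resuspended in PBS. They were mixed 1:1 with AO/PI solution and viewed by fluorescence microscopy: green cells were scored as apoptotic, red as necrotic.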

For assay [8], the system named is 8505C. Description: Induction of apoptosis in human 8505C cells migration of phosphatidylserine from inner to outer cell membrane at 3.5 uM after 6 hrs by Annexin V-FITC/PI based FACS analysis. Format: functional. In general terms: A flow cytometer gives signals particle by particle.
Assay [9] has as its system 8505C. Description: Induction of apoptosis in human 8505C cells assessed as migration of phosphatidylserine from inner to outer cell membrane at 30 uM after 6 hrs by Annexin V-FITC/PI based FACS analysis. Format: functional.
For assay [10], the system named is 8505C. Description: Induction of apoptosis in human 8505C cells assessed as condensation of chromatin at 30 uM after 24 hrs by acridine orange based fluorescence microscopy analysis. Type of assay: functional, cell-based. The procedure, abridged:
(§3)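 They were treated with 30 µM compound, and the next day washed with PBS and stained with acridine orange. Living cells were inspected by fluorescence microscopy for chromatin condensation and nuclear membrane blebbing.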

The subject of assay [11] is 518A2. Nature of the assay: Induction of apoptosis in human 518A2 cells assessed as condensation of chromatin at 30 uM after 24 hrs by acridine orange based fluorescence microscopy analysis. Format: functional, cell-based. The procedure, abridged: as §3
Assay [12] concerns 8505C. Nature of the assay: Induction of apoptosis in human 8505C cells assessed as blebbing of nuclear membrane at 30 uM after 24 hrs by acridine orange based fluorescence microscopy analysis. Type of assay: functional, cell-based. A digest of the protocol: as §3
Assay [13] concerns 518A2. Nature of the assay: Induction of apoptosis in human 518A2 cells assessed as blebbing of nuclear membrane at 30 uM after 24 hrs by acridine orange based fluorescence microscopy analysis. Format: functional, cell-based. The procedure, abridged: as §3

The source made the active and inactive calls. The calls are words filed in the database; no cut-off is given here.

Consider `COC(=O)[C@]12CC[C@@H](C)[C@@](C)(O)[C@H]1C1=CC[C@@H]3[C@@]4(C)C[C@@H](O)[C@@H](O)C(C)(C)[C@@H]4CC[C@@]3(C)[C@]1(C)CC2` [EUSCAPHIC ACID METHYL ESTER], for which the result in the assay on 8505C [1] and in the assay on 518A2 [5] was Active. Also, the IC50 was 30.6 µmol in the assay with A549; above 30 µmol in the assay with NIH3T3; 27.7 µmol in [2]; 23.4 µmol in assay [3]; 16.4 µmol in assay [4]; 17.8 µmol in the assay on MCF7. Moreover, the IC50 in the assay on DLD-1 amounted to 35.8 µmol; in the assay with A2780, 12.8 µmol; in the assay with 8505C [6] it was 29.3 µmol.

`COC(=O)[C@]12CC[C@@H](C)[C@@](C)(O)[C@H]1C1=CC[C@@H]3[C@@]4(C)C[C@@H](OC(=O)CCl)[C@H](OC(=O)CCl)C(C)(C)[C@@H]4CC[C@@]3(C)[C@]1(C)CC2`: the result in the assay on 8505C [1], in the assay on 8505C [7], in the assay on 8505C [8] and in the assay on 518A2 [5] was Active. Further, the IC50 turned out to be 1.2 µmol in the assay on A549; 1.1 µmol in the assay with NIH3T3; 1.1 µmol in assay [2]; 3.4 µmol in [3]; 1.6 µmol in [4]; 1.5 µmol with MCF7. The IC50 in the assay on DLD-1 was 2.2 µmol; in the assay on A2780, 0.8 µmol; in the assay on 8505C [6] it was 1.6 µmol.

With `C[C@@H]1CC[C@]2(C(=O)O)CC[C@]3(C)C(=CC[C@@H]4[C@@]5(C)C[C@@H](O)[C@H](O)C(C)(C)[C@@H]5CC[C@]43C)[C@@H]2[C@]1(C)O` [TOMENTIC ACID], the result with 8505C [1], with 8505C [7], with 8505C [9] and in the assay with 518A2 [5] was Active. For the same compound, the IC50 in the assay on A549 was 31 µmol; with NIH3T3 it was above 30 µmol; in assay [2], above 30 µmol; in assay [3], 47.7 µmol; in assay [4] it was above 30 µmol; with MCF7 it was 32.3 µmol. The IC50 with DLD-1 is 31 µmol; with A2780, above 30 µmol; in the assay on 8505C [6], 23.4 µmol.

With `COC(=O)[C@]12CC[C@@H](C)[C@@](C)(O)[C@H]1C1=CC[C@@H]3[C@@]4(C)C[C@H](O)[C@H](O)C(C)(C)[C@@H]4CC[C@@]3(C)[C@]1(C)CC2`, the result in the assay with 8505C [1] and with 518A2 [5] was Active. The IC50 in the assay with A549 is above 30 µmol; in the assay on NIH3T3, above 30 µmol; in assay [2], above 30 µmol; in assay [4] it was 15.3 µmol; with MCF7, 22.6 µmol; with DLD-1, above 30 µmol. In addition, the values for the IC50 with A2780 and in the assay on 8505C [6] were 18.9 µmol and above 30 µmol, respectively.

With `COC(=O)[C@]12CC[C@@H](C)[C@@](C)(O)[C@H]1C1=CC[C@@H]3[C@@]4(C)C[C@@H](O)[C@H](O)C(C)(C)[C@@H]4CC[C@@]3(C)[C@]1(C)CC2` [TORMENTIC ACID METHYL ESTER], the result in the assay with 8505C [1], in the assay on 8505C [7], with 518A2 [5], with 8505C [10], with 518A2 [11] and in the assay with 8505C [12] was Active. Further, in the assay with 518A2 [13], the result was Active. In addition, the IC50 in the assay with NIH3T3 was found to be 15.6 µmol; in [2], 31.3 µmol; in assay [3], 47.5 µmol; in assay [4], 17 µmol; in the assay on MCF7, 31.3 µmol; in the assay on DLD-1, 37.4 µmol. Also, the IC50 in the assay on A2780 amounted to 23.9 µmol; with 8505C [6], 42 µmol.

Regarding `CC1(C)CC[C@]2(C(=O)O)CC[C@]3(C)C(=CC[C@@H]4[C@@]5(C)C[C@@H](O)[C@H](O)C(C)(C)[C@@H]5CC[C@]43C)[C@@H]2C1`, the result with 8505C [7] was Active.

With `CC(=O)O[C@@H]1C[C@]2(C)[C@H]3CC=C4[C@H]5[C@](C(=O)O)(CC[C@@H](C)[C@@]5(C)O)CC[C@@]4(C)[C@]3(C)CC[C@H]2C(C)(C)[C@H]1O`, the result in the assay with 8505C [1] and in the assay with 518A2 [5] was Active. For the same compound, the IC50 in the assay on A549 is above 30 µmol; in the assay on NIH3T3, above 30 µmol; in assay [2], above 30 µmol; in assay [4], above 30 µmol; in the assay with MCF7, 25.3 µmol; in the assay with DLD-1, above 30 µmol. Further, the IC50 is 24.3 µmol in the assay on A2780 and above 30 µmol in the assay with 8505C [6].

In the case of `CC(=O)O[C@@H]1C[C@]2(C)[C@H]3CC=C4[C@H]5[C@](C(=O)O)(CC[C@@H](C)[C@@]5(C)O)CC[C@@]4(C)[C@]3(C)CC[C@H]2C(C)(C)[C@H]1OC(C)=O`, the result in the assay with 8505C [1] and with 518A2 [5] was Active. Also, the IC50 is above 30 µmol in the assay on A549; 32.3 µmol in the assay on NIH3T3; above 30 µmol in [2]; 27.3 µmol in [4]; 20.4 µmol in the assay on MCF7; above 30 µmol in the assay on DLD-1. For the same compound, the IC50 in the assay on A2780 was 17.6 µmol; in the assay on 8505C [6], above 30 µmol.

As for `COC(=O)[C@]12CC[C@@H](C)[C@@](C)(O)[C@H]1C1=CC[C@@H]3[C@@]4(C)C=C(O)C(=O)C(C)(C)[C@@H]4CC[C@@]3(C)[C@]1(C)CC2`, the result in the assay with 8505C [1] and in the assay with 518A2 [5] was Active. Further, the IC50 in the assay on A549 is above 30 µmol; with NIH3T3, above 30 µmol; in [2], 17.2 µmol; in assay [4], above 30 µmol; in the assay on MCF7, 26 µmol; in the assay with DLD-1 it was above 30 µmol. Besides, the IC50 was above 30 µmol in the assay on A2780 and 25 µmol in the assay with 8505C [6].

For the compound `CC(=O)O[C@H]1[C@H](O)C[C@]2(C)[C@H]3CC=C4[C@H]5[C@](C(=O)O)(CC[C@@H](C)[C@@]5(C)O)CC[C@@]4(C)[C@]3(C)CC[C@H]2C1(C)C`, the outcome in the assay on 8505C [1] and in the assay with 518A2 [5] was Active. For the same compound, the IC50 in the assay with A549 was above 30 µmol; in the assay with NIH3T3, above 30 µmol; in [2], above 30 µmol; in [4], above 30 µmol; in the assay with MCF7 it was 26.2 µmol; in the assay on DLD-1 it was above 30 µmol. Moreover, the IC50 in the assay on A2780 was 28.1 µmol; with 8505C [6] it was above 30 µmol.
